# In PMC4574835 (British Journal of Clinical Pharmacology, 2015):
# How the values were obtained:
# [1] = Exploratory PK-PD relationship, safety endpoints; assay type: in vivo, human; conditions: AUC(0-τ), Cmax and Cτ; except serum creatinine and CRCL
# How it was run: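 This was an exploratory graphical analysis in phase 2b/3 treatment-naive patients. Individual predicted steady-state Cτ, Cmax and AUC(0-τ) came from the final population model, using actual doses and assuming no inter-occasion variability. They were plotted against change from baseline in serum creatinine, creatinine clearance, urine albumin:creatinine ratio, ALT and total bilirubin, both as maximal change over 48 weeks and as change at week 48.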
# [2] = test system: organic cation transporter, OCT2; conditions: cited from earlier work
# [3] = Individual predicted steady-state PK parameters; assay type: in vivo, human; conditions: for Tmax / AUC / Cmax: human, plasma, oral; for AUC: AUC(0-τ); for AUC / Cmax / Cτ: steady state
# How it was run: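 Individual parameters were empirical Bayes estimates from the final population model, using each subject's actual dose after repeat dosing. AUC(0-τ) was Dose/([CL/F_i]/F). Cmax, tmax and Cτ came from simulated steady-state concentration–time profiles using individual parameters, assuming no inter-occasion variability and zero residual variability. Summary statistics were computed.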
# [4] = test system: viral strains harboring major integrase resistance mutations selected for by raltegravir and elvitegravir; conditions: in vitro; mutations selected for by RAL and EVG; cited from earlier work
# Population PK model = assay type: in vivo, human
# [5] = 10 mg, ING111521, 10 mg once daily, geometric mean (95% CI)
# [6] = 10 mg, SPRING-1, 10 mg once daily, geometric mean (95% CI)
# [7] = 50 mg, ING111521, 50 mg once daily, geometric mean (95% CI)
# [8] = 50 mg, SPRING-2, 50 mg once daily, geometric mean (95% CI)
# [9] = NONMEM point estimate, inter-individual variability
# [10] = NONMEM point estimate, listed as DTG
smiles,measurement,setting,value
"C[C@@H]1CCO[C@H]2Cn3cc(C(=O)NCc4ccc(F)cc4F)c(=O)c(O)c3C(=O)N12 [dolutegravir, Dolutegravir]",Relationship between DTG exposure and the safety endpoints,[1],No relationship
same,Inhibition of OCT2,[2],known to inhibit
same,Tmax,[3],~2 h
same,Tmax,[3]; 10 mg,1.66 h
same,AUC,[3]; [5],9330 ng·h/mL
same,AUC,[3]; [6],14300 ng·h/mL
same,Cmax,[3]; [5],691 ng/mL
same,Cmax,[3]; [6],957 ng/mL
same,Tmax,[3]; 50 mg,1.94 h
same,AUC,[3]; [7],41300 ng·h/mL
same,AUC,"[3]; 50 mg, SPRING-1, 50 mg once daily, geometric mean (95% CI)",53800 ng·h/mL
same,AUC,[3]; [8],53600 ng·h/mL
same,Cmax,[3]; [7],2940 ng/mL
same,Cmax,[3]; [8],3690 ng/mL
same,Cτ,"[3]; 50 mg once daily, three studies pooled (n = 449), geometric mean",1.11 µg ml^–1
same,Cτ,"[3]; ING111521, 10 mg once daily, geometric mean (95% CI)","0.168 (0.136, 0.208) µg ml^–1"
same,Cτ,"[3]; ING111521, 50 mg once daily, geometric mean (95% CI)","0.785 (0.689, 0.895) µg ml^–1"
same,Cτ,"[3]; SPRING-1, 10 mg once daily, geometric mean (95% CI)","0.311 (0.281, 0.345) µg ml^–1"
same,Cτ,"[3]; SPRING-1, 25 mg once daily, geometric mean (95% CI)","0.530 (0.462, 0.609) µg ml^–1"
same,Cτ,"[3]; SPRING-1, 50 mg once daily, geometric mean (95% CI)","1.17 (1.04, 1.33) µg ml^–1"
same,Cτ,"[3]; SPRING-2, 50 mg once daily, geometric mean (95% CI)","1.10 (1.05, 1.15) µg ml^–1"
same,Activity against viral strains harboring major integrase resistance mutations,[4],retains activity
same,ALAG (absorption lag-time),Population PK model; NONMEM point estimate,0.263 h
same,ka (absorption rate constant),Population PK model; NONMEM point estimate,2.24 h^–1
same,F ∼ 10 mg,"Population PK model; NONMEM point estimate, factor on F for 10 mg dose",1.24
same,F ∼ GENDER,"Population PK model; NONMEM point estimate, factor on F for females",1.21
same,ω^2V (variance of random effect of V/F),Population PK model; [9],0.0188
same,ω^2ka (variance of random effect of ka),Population PK model; [9],0.224
same,ALAG (absorption lag-time),Population PK model; [10],"0.263 (0.0942, 0.432) h"
same,ka (absorption rate constant),Population PK model; [10],"2.24 (1.56, 2.92) h^–1"
same,V/F ∼ WT,"Population PK model; NONMEM point estimate, power coefficient (WT/70)",0.768
same,σ^2prop (proportional residual error),"Population PK model; NONMEM point estimate, residual variability",0.0704
same,CL/F range over age in analysis population,Population PK model; age 18–68 years,0.772–0.998 l h^–1
same,ALAG,"Population PK model; bootstrap median, 1000 runs",0.262 h
same,CL/F,"Population PK model; bootstrap median, 1000 runs",0.901 l h^–1
same,F ∼ 10 mg,"Population PK model; bootstrap median, 1000 runs",1.24
same,F ∼ GENDER,"Population PK model; bootstrap median, 1000 runs",1.21
same,V/F,"Population PK model; bootstrap median, 1000 runs",17.4 L
same,V/F ∼ WT,"Population PK model; bootstrap median, 1000 runs",0.774
same,ka,"Population PK model; bootstrap median, 1000 runs",2.21 h^–1
same,σ^2prop,"Population PK model; bootstrap median, 1000 runs",0.0698
same,ω^2CL,"Population PK model; bootstrap median, 1000 runs",0.0539
same,ω^2V,"Population PK model; bootstrap median, 1000 runs",0.0182
same,ω^2ka,"Population PK model; bootstrap median, 1000 runs",0.217
same,Increase in CL/F for study ING111521,Population PK model; compared with SPRING-1 and SPRING-2,35%
same,Oral bioavailability (F) higher in female subjects,"Population PK model; compared with males, mean",21%
same,Vd/F,"Population PK model; human, plasma, oral",17.4 L
same,Apparent clearance higher in current smokers,"Population PK model; vs non-current smokers, mean",16%
same,CL/F range over weights in analysis population,Population PK model; weight 39–135 kg,0.697–1.20 l h^–1
same,V/F range over weights in analysis population,Population PK model; weight 39–135 kg,11.1 to 28.8 L
